PMC8317952 (ACS catalysis, 2020)
Values joined by “and” are separate entries in the source; they are usually repeats but may differ in a detail not shown here. Equal entries are not always repeated. Structures can show the parent of a compound that is named as a salt. Where two headings read alike, the source gives them in different places.

Key:
P450BM-3 [1] = biological target: T1, P450BM-3 (Priestia megaterium, UniProt P14779); assay: biochemical; assay type: binding
T1 sequence (P14779 1-1049): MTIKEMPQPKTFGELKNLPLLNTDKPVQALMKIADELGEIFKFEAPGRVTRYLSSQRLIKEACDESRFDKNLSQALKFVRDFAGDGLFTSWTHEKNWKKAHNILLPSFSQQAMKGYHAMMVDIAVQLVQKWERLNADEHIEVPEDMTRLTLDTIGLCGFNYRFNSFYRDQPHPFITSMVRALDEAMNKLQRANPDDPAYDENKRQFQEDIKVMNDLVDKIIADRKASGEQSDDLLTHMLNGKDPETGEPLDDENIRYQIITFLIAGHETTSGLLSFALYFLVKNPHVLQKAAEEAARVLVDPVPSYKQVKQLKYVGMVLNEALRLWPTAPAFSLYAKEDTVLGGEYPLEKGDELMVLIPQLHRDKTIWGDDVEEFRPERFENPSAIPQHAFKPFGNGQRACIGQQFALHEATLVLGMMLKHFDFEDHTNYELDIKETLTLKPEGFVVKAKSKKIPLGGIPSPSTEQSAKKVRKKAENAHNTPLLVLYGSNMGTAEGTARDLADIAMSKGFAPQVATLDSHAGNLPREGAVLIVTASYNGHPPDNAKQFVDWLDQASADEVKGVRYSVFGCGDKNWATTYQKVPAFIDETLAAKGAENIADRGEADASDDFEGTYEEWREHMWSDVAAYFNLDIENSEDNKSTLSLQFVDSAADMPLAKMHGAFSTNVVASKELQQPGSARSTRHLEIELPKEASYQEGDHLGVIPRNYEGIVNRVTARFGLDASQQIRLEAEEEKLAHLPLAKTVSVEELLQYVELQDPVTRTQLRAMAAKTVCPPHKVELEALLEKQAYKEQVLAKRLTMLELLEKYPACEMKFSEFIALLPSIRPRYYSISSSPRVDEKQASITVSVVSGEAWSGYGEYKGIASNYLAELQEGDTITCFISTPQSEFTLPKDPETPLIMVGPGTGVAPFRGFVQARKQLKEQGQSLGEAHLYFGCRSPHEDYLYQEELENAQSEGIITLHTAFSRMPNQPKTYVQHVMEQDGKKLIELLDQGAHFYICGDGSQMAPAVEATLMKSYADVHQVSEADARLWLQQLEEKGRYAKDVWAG

P450BM-3 [2] = biological target: T1, P450BM-3; assay: Steady-state NADPH oxidation; assay type: biochemical, Bacillus megaterium; settings: for Km / kcat: rates of NADPH oxidation, hyperbolic fit, 23 °C
P450BM-3 [3] = biological target: T1, P450BM-3; assay: Pre-steady-state stopped-flow kinetics of substrate binding; design: species or system Bacillus megaterium; settings: for eigenvalue (λ) of spectral change, single exponential fit: ΔA390
P450BM-3 [4] = biological target: T1, P450BM-3; assay type: biochemical, Bacillus megaterium; settings: for site of hydroxylation: Jones oxidation, Baeyer-Villiger, LC-MS/MS
P450 102A2 (CYP102A2) [5] = assay: Literature: NADPH oxidation and binding with dodecyl sulfate by P450 102A2; assay type: biochemical, B. subtilis; settings: P450 102A2 at 37 °C vs P450BM-3 at 23 °C
P450 102A2 (CYP102A2) [6] = settings: cited from earlier work
P450BM-3 [7] = biological target: T1, P450BM-3; settings: read-out: Kd values in the previous literature; buffer conditions appear to affect these; cited from earlier work
P450BM-3 [8] = biological target: T1, P450BM-3; settings: cited from earlier work
ferrous P450BM-3 = settings: surrogate for O2; cited from earlier work
P450BM-3 [9] = biological target: T1, P450BM-3; assay: Burst experiment: stopped-flow NADPH oxidation with lauric acid; assay type: biochemical, Bacillus megaterium; settings: 2 μM P450BM-3, 500 μM lauric acid, 50 μM NADPH
Outline: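 In the stopped-flow instrument, enzyme (4 μM) premixed with 1 mM lauric acid was mixed with 100 μM NADPH, both in 50 mM potassium MOPS pH 7.5. Runs were at 23 °C in rapid-scanning mode, recording spectra from 332–565 nm with kinetic traces taken at individual wavelengths.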

P450BM-3 [10] = biological target: T1, P450BM-3; assay type: binding, Bacillus megaterium; settings: read-out: Kd estimate (Kd = koff/kon); from fitted on- and off-rate constants
mutants of P450BM-3 = settings: cited from earlier work
P450BM-3 [11] = biological target: T1, P450BM-3; settings: substrate-bound P450BM-3; cited from earlier work
[12] = read-out: Kd (spectral titration), 50 mM potassium MOPS pH 7.4, 23 °C
[13] = d0 vs d23 lauric acid, non-competitive, NADPH oxidation

Compound `CCCCCCCCCCCCOS(=O)(=O)O` [dodecyl sulfate] has a Kd (P450BM-3 [1]; [12]) of 14 ± 2 µM, a Km (P450BM-3 [2]) of 28 ± 1 µM and a kcat (P450BM-3 [2]) of 16.3 ± 0.333 s⁻¹. The “eigenvalue (λ) of spectral change, single exponential fit” value (P450BM-3 [3]; 2 μM dodecyl sulfate (final)) was 127 s⁻¹ and 127 ± 4 s⁻¹, the “eigenvalue (λ) of spectral change, single exponential fit” value (P450BM-3 [3]; 200 μM dodecyl sulfate (final)) was 51 ± 4 s⁻¹ and the “rate constant for substrate binding (kon), rough value” (P450BM-3 [3]; from binding rate and substrate concentration) was 6e+07 M⁻¹ s⁻¹. The “t1/2 of binding spectral changes” value (P450BM-3 [3]; stopped-flow) was 0.006 to 0.025 s, the site of hydroxylation (P450BM-3 [4]) was “primarily ω−1 hydroxylation” and the “fold lower specificity constant of P450 102A2 than P450BM-3” value (P450 102A2 (CYP102A2) [5]) was ~ 500 fold. The “apparent specificity constant kcat/S0.5” value (P450 102A2 (CYP102A2) [6]; 37 °C) was 1600 M⁻¹ s⁻¹ and the Hill n value (P450 102A2 (CYP102A2) [6]; spectral binding and NADPH oxidation) was 5.7.
For `CCCCCCCCCCCCCC(=O)O` [myristate], the Kd (P450BM-3 [1]) is listed as 12 µM, the Kd (P450BM-3 [7]) is listed as 0.5 to 78 µM and the “rate of reduction of iron from the ferric to the ferrous state” value (“rate of reduction of iron” below) (P450BM-3 [8]) is listed as 53 to 306 s⁻¹.
In the case of `[C-]#[O+]` [CO], the “rate constant for CO binding” value (ferrous P450BM-3) is listed as 1.6e+06 M⁻¹ s⁻¹.
For `CCCCCCCCCCCC(=O)O` [lauric acid], the Kd (P450BM-3 [1]; [12]) was 29 µM, the “KIE, ^D(V/K)” value (P450BM-3 [2]; [13]) was 0.79 ± 0.07 and the “KIE, ^DV” value (P450BM-3 [2]; [13]) was 1.19 ± 0.16. The “KIEs, measured with multiple concentrations of d0/d23 laurate” value (P450BM-3 [2]; depending on the assay method) was no more than 1.2, the kcat (P450BM-3 [2]) was 19.33 ± 2.5 s⁻¹ and the “KIE from rates of formation of hydroxylated laurate products” value (P450BM-3 [4]; LC-MS, 100 μM laurate, 180 second time point) was 1.03. For the same compound, the kinetic burst (P450BM-3 [9]) was “No burst was observed”, the “rate of NADPH oxidation, steady-state portion” value (P450BM-3 [9]; pH 7.5) was 608 ± 4 min⁻¹ and the Kd (P450BM-3 [7]) was 27 to 390 µM. The “rate of reduction of iron” value (P450BM-3 [8]) was 53 to 306 s⁻¹.
With `CC(O)CCCCCCCCCC(=O)O` (centres unmarked) [11-OH lauric acid] the “type of difference spectrum” value (P450BM-3 [1]) was “Type I”, the Kd (P450BM-3 [1]; [12]) was 8 ± 2 µM and the Kd (P450BM-3 [10]) was 11 µM.
Compound d23-Lauric acid [d23 lauric acid] has a kcat (P450BM-3 [2]) of 16.2 ± 0.5 s⁻¹.
For `CCOc1ccc2ccc(=O)oc2c1` [7-ethoxycoumarin], the “KIEs for O-deethylation” value (mutants of P450BM-3) is given as 6–17.
For `CCCCCCCCCCCCCCCC(=O)NCC(=O)O` [N-palmitoylglycine], the Km (P450BM-3 [2]) is given as 9 ± 2 µM, the kcat (P450BM-3 [2]) is given as 9.92 ± 0.667 s⁻¹ and the “rate of change of temperature-dependent spin equilibria” value (P450BM-3 [11]) is given as ~ 800 s^−1.
In the case of `CCCCCCCCCCCCCCCC(=O)O` [palmitic acid, Palmitic acid], the “rate of reduction of iron” value (P450BM-3 [8]) is listed as 53 to 306 s⁻¹.
For `CCCCCCCCCCCCCCOS(=O)(=O)O` [tetradecyl sulfate], the Kd (P450BM-3 [1]) was 1.4 ± 0.1 µM, the “initial rate of disappearance of NADPH (A340)” value (P450BM-3 [2]; with tetradecyl sulfate as substrate) was 1.75 pmol/s and the site of hydroxylation (P450BM-3 [4]) was “primarily ω−1 hydroxylation”. The “NADPH oxidation accounted for as disappearance of the substrate” value (P450BM-3 [4]; over the first 100 seconds) was 97%.
